# Laboratory results from ChEMBL document CHEMBL2331455, “Potent vasorelaxant analogs from chemical modification and biotransformation of isosteviol” (Eur J Med Chem, 2013).
# pEC50: −log10 of the molar value.
# Test system: Aorta
# Assay: Vasorelaxant activity in Sprague-Dawley rat aorta assessed as reduction of phenylephrine-induced contraction
# Assay type: functional, tissue-based
# Conditions: not given
# In short: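 Aortic rings held in HPSS (140 mM NaCl, 5 mM KCl, 2 mM CaCl2, 1 mM MgCl2, 5 mM HEPES, 11 mM glucose, pH 7.4) and equilibrated 2 h with several buffer changes. Isometric force changes were recorded continuously. Acetylcholine served as positive control.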
row,pEC50,SMILES
1,8.31,CC(=O)O[C@@H]1C[C@]23CC[C@H]4[C@@](C)(CCC[C@@]4(C)C(=O)O)[C@@H]2CC[C@@]1(C)C3
2,8.46,C[C@@]12CC[C@H]3[C@]4(C)CCC[C@@](C)(C(=O)O)[C@H]4C[C@H](O)[C@]3(CC1=O)C2
3,7.19,CC(=O)OCC[N+](C)(C)C [ACETYLCHOLINE IODIDE]
4,7.22,CC(=O)O[C@@H]1C[C@@]23C[C@]1(C)CC[C@H]2[C@]1(C)CCC[C@@](C)(C(=O)O)[C@H]1C[C@@H]3O
5,7.40,C[C@@]12CC[C@H]3[C@]4(C)CCC[C@@](C)(C(=O)O)[C@H]4C[C@@H](O)[C@]3(C[C@H]1O)C2

# Second part, the compound before the results:
row,SMILES,pEC50
1,CC(=O)O[C@@H]1C[C@]23CC[C@H]4[C@@](C)(CCC[C@@]4(C)C(=O)O)[C@@H]2CC[C@@]1(C)[C@@H]3O,7.71
2,C[C@@]12CC[C@@H]3[C@@](CC[C@H]4[C@@]3(C)CCC[C@@]4(C)C(=O)O)(C[C@H]1O)C2,7.54
3,C[C@@]12CC[C@H]3[C@]4(C)CCC[C@@](C)(C(=O)O)[C@H]4C[C@H](O)[C@]3(C[C@H]1O)C2,7.38
4,C[C@@]12CCC[C@@](C)(C(=O)O)[C@H]1CC[C@@]13C[C@@H](O)[C@@](C)(CC[C@@H]21)[C@@H]3O,6.52
5,C[C@@]12CC[C@@H]3[C@@](CC[C@H]4[C@@]3(C)CCC[C@@]4(C)C(=O)O)(CC1=O)C2 [ISOSTEVIOL],7.24

# Test system: Vero
# Assay: Cytotoxicity against african green monkey Vero cells
# Assay type: cell-based
# Conditions: chlorocebus sabaeus
row,SMILES,Activity
1,C[C@@]12CC[C@H]3[C@]4(C)CCC[C@@](C)(C(=O)O)[C@H]4C[C@H](O)[C@]3(CC1=O)C2,Non-toxic
